Hits are enriched below; roughly 4.2% of the tested compounds scored in any of these assays.
TAAR1 agonist = agonists of human TAAR1; Q96RJ0; CHO RD-HGA16 TAAR1, Fluo-8 calcium fluorescence; vehicle wells 0%, saturating PEA agonist 100%; activation, % at 3 µM; actives 0.99% (n = 360,000); AID 624467;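 active = activation above the mean activation of all test compounds in the run plus 3 SD, cut at about 38% in these data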
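Benchmarks: low control DMSO, high control PEA (EC100); System: CHO RD-HGA16 cells carrying human TAAR1 plus Gα16; Detection: Fluo-8 fluorescence, 5 s baseline then 140 s kinetic read; Schedule: 17-24 h plating, Fluo-8 75 min 37 °C, 30 min RT; Read-out basis: % activation from peak over basal fluorescence ratio, DMSO-to-PEA scaled.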
OX1R antag-1 = antagonists of human orexin 1 receptor (OX1R); inhibition, % at 6.6 µM; O43613; OX1R-expressing cells, FRET antagonist read-out; actives 1.8% (n = 330,000); AID 485270; in the data active = inhibition mostly above about 38%, no sharp cut-off; inactive = mostly below about 40%;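 note: 0% = agonist challenge alone and 100% = reference antagonist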
Target sequence (O43613 whole entry, looked up): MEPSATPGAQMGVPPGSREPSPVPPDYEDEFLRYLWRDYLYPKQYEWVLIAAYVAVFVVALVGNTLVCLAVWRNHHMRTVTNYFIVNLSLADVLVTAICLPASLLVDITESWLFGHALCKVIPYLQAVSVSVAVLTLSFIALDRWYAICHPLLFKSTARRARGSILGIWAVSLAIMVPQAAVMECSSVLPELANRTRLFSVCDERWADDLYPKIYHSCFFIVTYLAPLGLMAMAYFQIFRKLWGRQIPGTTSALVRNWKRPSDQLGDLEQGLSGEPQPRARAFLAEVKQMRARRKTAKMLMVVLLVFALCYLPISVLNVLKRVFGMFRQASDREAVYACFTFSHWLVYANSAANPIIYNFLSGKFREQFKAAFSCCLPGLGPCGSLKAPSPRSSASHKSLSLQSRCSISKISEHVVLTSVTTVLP
TAAR1 antag = antagonists of human TAAR1 | Q96RJ0 | CHO RD-HGA16 TAAR1, Fluo-8 calcium fluorescence, antagonist | inhibition, % at 3 µM | actives 1.5% (n = 360,000);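 active = inhibition above a per-plate cutoff, the mean inhibition of test compounds on that plate plus 3 SD, cut at about 49% in these data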;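 note: 0% = DMSO plus EC80 beta-PEA response and 100% = DMSO alone without agonist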
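Test system: CHO RD-HGA16 cells bearing hTAAR1 | Reagent: β-PEA, EC80 | Compound dosing: 3 µM, single point | Schedule: Dye loading 75 min at 37 °C, then 30 min room temperature | Signal: Calcium fluorescence with Fluo-8 | Evaluation: Percent inhibition of PEA-evoked calcium signal, max/basal emission ratio | Control set: DMSO-only wells and EC80 β-PEA-stimulated wells | Repeats: Singlicate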
CHO parental Ca = counter-screen: ATP calcium response change in parental CHO cells | parental CHO-K1, ATP-induced calcium, Fluo-8 fluorescence | inhibition, % at 5.6 µM | actives 0.63% (n = 330,000);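 active = inhibition above that plate's mean sample inhibition plus 3 SD, cut at about 26% in these data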;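 note: 0% = ATP-challenged DMSO wells and 100% = DMSO wells without ATP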
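Test system: untransfected parental CHO cell line; also added: ATP stimulus; dosing: 5.6 µM, single dose; signal: calcium-sensitive Fluo-8 fluorescence; measure: percent inhibition of ATP-evoked calcium rise, normalized to controls; benchmarks: low control ATP plus DMSO, high control DMSO only; replication: one well per compound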
GalR3 antag = antagonists of human GalR3. actives 0.44% (n = 360,000). HEK293 GalR3-CNG cAMP membrane potential fluorescence; galR3 body fused to GalR1 C-terminus. O60755. AID 651719. inhibition, % at 3 µM;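 active = inhibition above the screen-wide average plus 3 SD, cut at about 13% in these data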;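 note: forskolin and galanin both at EC90 stimulate the cells; cAMP rise reported by CNG channel membrane potential dye signal; 0% = forskolin plus galanin with DMSO and 100% = forskolin alone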
Target sequence (O60755 1-299 limits assumed): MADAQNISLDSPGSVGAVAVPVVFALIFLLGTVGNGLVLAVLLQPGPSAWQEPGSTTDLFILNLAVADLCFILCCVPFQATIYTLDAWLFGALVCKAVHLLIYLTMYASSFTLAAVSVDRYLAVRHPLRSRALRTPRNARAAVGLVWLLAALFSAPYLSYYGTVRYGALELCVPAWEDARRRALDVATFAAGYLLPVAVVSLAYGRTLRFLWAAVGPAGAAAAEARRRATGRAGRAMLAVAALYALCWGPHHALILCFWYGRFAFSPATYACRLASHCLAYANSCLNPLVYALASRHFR
OX1R antag-2 = antagonists of human orexin 1 receptor; O43613; CHO/OX1R cells, Fluo-8 calcium fluorescence, orexin A; inhibition, % at 5 µM; actives 0.43% (n = 330,000);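 active = inhibition above its plate's threshold, mean inhibition of all tested compounds on the plate plus 3 SD, cut at about 37% in these data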;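 note: 0% = orexin A challenge wells and 100% = SB-334867-A antagonist wells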
nonsel antag count = nonselective antagonist in TAAR1 antagonist counter-screen; shares compounds with TAAR1 antag; counterscreen cell line, calcium fluorescence, antagonist mode; inhibition, % at 3 µM; actives 77% (n = 2,400); AID 651780; in the data active = inhibition above about 22%;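 note: CHO-Ga16 host cells stimulated with ATP at an EC80 level; 0% = agonist EC80 plus vehicle and 100% = vehicle without agonist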
TAAR1 ant conf = human TAAR1 antagonism, confirmed; TAAR1-expressing cells, fluorescence antagonist read-out; AID 651785; shares compounds with TAAR1 antag; inhibition, % at 3 µM; actives 40% (n = 2,400); in the data active = inhibition above about 49%;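 note: CHO-Ga16 host cells challenged with agonist PEA near its EC80; 0% = agonist at EC80 plus vehicle and 100% = vehicle with no agonist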
Ga16 nonsel ag = nonselective Ga16 agonism, counter-screen; shares compounds with TAAR1 antag; Ga16-expressing cells, calcium fluorescence, agonist counterscreen; activation, % at 3 µM; actives 18% (n = 2,400); in the data active = activation above about 12%;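 note: 0% = vehicle wells and 100% = saturating stimulus response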
TAAR1 ag count = TAAR1 agonism, antagonist counter-screen; shares compounds with TAAR1 antag; hTAAR1 cell line, fluorescence activation, agonist mode; activation, % at 3 µM; actives 2% (n = 2,400); in the data active = activation above about 37%;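 note: CHO cells stably expressing TAAR1 with calcium dye readout; 0% = DMSO vehicle and 100% = full agonist response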
Numbers without * were called inactive; x = no result given.

SMILES	TAAR1 agonist	OX1R antag-1	TAAR1 antag	CHO parental Ca	GalR3 antag	OX1R antag-2	nonsel antag count	TAAR1 ant conf	Ga16 nonsel ag	TAAR1 ag count
COc1ccc(-c2ccc(SCC(=O)Nc3cccc(C(C)=O)c3)nn2)cc1OC	9.6	5.9	52.7*	-9.2	-6.0	-23.9	24.1*	26.9	5.7	1.6
COc1ccc(/C=N/NC(=O)c2nnn(-c3nonc3N)c2-c2cccs2)cc1OC	12.5	20.8	22.0	2.2	1.3	7.8	x	x	x	x
CCOc1cc(/C=N/NC(=O)C(O)(c2ccccc2)c2ccccc2)ccc1OC(=O)c1ccco1	13.9	9.1	79.8*	-2.0	-3.5	-3.9	32.9*	55.9*	8.2	6.9
O=C(Nc1ccccc1[N+](=O)[O-])C1(c2ccccc2)CCOCC1	3.6	9.0	-12.2	-8.7	-2.6	-13.1	x	x	x	x
O=c1nc2cccc3c2=c(/c1=C(\O)c1ccccc1)c1ccccc1c3=O	6.5	13.1	21.6	-15.9	-6.6	-45.4	x	x	x	x
COc1ccc(C2CC(=O)C(c3ccccc3OC)=CN2Cc2ccccc2)cc1 (stereo not drawn)	6.1	x	56.3*	x	-4.2	x	20.9	36.6	4.9	5.1
CCOC(=O)c1c(-c2ccccc2)nnn1-c1nc(OCC)nc(N2CCCCC2)n1	13.5	6.7	52.7*	52.1*	-4.1	-25.2	22.9*	29.8	6.4	6.0
COc1ccc(CN(C)CC(=O)Nc2cccc(S(=O)(=O)N3CCCC3)c2)cc1F	16.2	4.8	63.8*	-15.8	-8.6	-11.3	8.1	5.6	-0.2	-2.1
O=C(Nc1cc(-c2nc3ncccc3o2)ccc1Cl)c1cccs1	5.8	67.0*	60.1*	-22.7	-4.0	-32.8	11.9	25.8	4.4	0.9
CCc1[nH]nc2c1C1(CCN(C(=O)OCc3ccccc3)CC1)C(C#N)=C(N)O2	33.4	12.6	63.0*	-8.2	-0.2	-21.6	34.1*	56.9*	15.8*	30.2
CC(C)(C)N1C(=O)c2ccc(C(=O)Nc3nccs3)cc2C1=O	12.1	14.1	49.1*	-28.2	-1.4	-33.7	13.2	37.0	5.7	2.3
CCN(CC)C(=O)[C@H]1C[C@@H]2[C@H](C[C@@H](c3ccccc3)[C@H]1C)N(c1ccc(F)cc1)C(=O)N2CCCOc1ccccc1	3.6	x	68.8*	x	-7.8	x	30.3*	57.8*	5.2	5.4
COc1ccc2c(c1)c(CCN1C(=O)c3ccccc3C1=O)cn2C(=O)c1ccco1	5.2	-1.1	56.8*	-18.8	-2.8	-20.4	11.8	31.7	2.2	4.0
CCOC(=O)c1ccc(Nc2cc(C)nc(-c3ccccc3O)n2)cc1	1.5	21.2	52.9*	-18.7	-1.1	-33.9	25.6*	40.1	6.3	5.0
Cc1csc(SCc2nnc(-c3ccccc3Br)o2)n1	13.4	30.6	4.6	-6.7	-4.1	-9.6	x	x	x	x
O=C(/C=C/c1cn(-c2ccccc2)nc1-c1cccs1)NCCN1CCOCC1	20.6	12.8	52.6*	-22.0	-4.5	-30.5	27.9*	37.4	9.3	8.9
Cc1noc(C)c1-c1ccc(C(=O)Nc2cccc(NS(C)(=O)=O)c2)c2occc12	16.3	x	59.6*	x	-7.8	x	33.4*	45.6	10.9	10.9
CCCc1[nH]nc2c1C(c1cc(OC)ccc1F)C(C#N)=C(N)O2 (stereo not drawn)	2.8	6.0	13.8	7.0	-5.4	-9.1	x	x	x	x
COc1cc(C2C(C#N)=C(N)OC3=C2C(=O)CCC3)cc(OC)c1OC(=O)N1CCOCC1 (stereo not drawn)	10.1	15.6	0.7	-9.3	3.1	-3.3	x	x	x	x
CC(=O)c1cccc(NC(=O)CSc2ccc(-c3ccc4c(c3)OCO4)nn2)c1	4.7	38.5	54.0*	-3.5	-0.4	-21.8	27.4*	35.1	7.9	5.8
C=CCN1C[C@H](COC(=O)c2cccc(C)c2)Oc2cccc(F)c2S1(=O)=O	1.3	x	49.1*	x	-10.0	x	38.0*	49.6*	7.3	6.2
O=C(CCC(=O)Nc1ccc(F)cc1)N/N=C/c1ccc(Br)cc1	37.4	4.6	53.4*	-14.4	-12.3	-17.4	9.2	33.6	-0.8	19.0
CCOC(=O)C1C(=O)C=C(c2ccccc2)CC1c1ccccc1 (stereo not drawn)	4.0	x	58.8*	x	-8.3	x	29.5*	40.4	3.2	0.8
O=C(c1cccs1)c1coc2ccc(O)c(CN3CCOCC3)c12	-3.8	14.6	106.1*	-11.2	-4.2	-23.5	2.4	5.0	1.8	2.6
Cn1c(SCC(=O)NC2CCCc3ccccc32)nnc1C1CC1 (stereo not drawn)	4.6	x	-24.8	x	-6.6	x	x	x	x	x
SMILES	TAAR1 agonist	OX1R antag-1	TAAR1 antag	CHO parental Ca	GalR3 antag	OX1R antag-2	nonsel antag count	TAAR1 ant conf	Ga16 nonsel ag	TAAR1 ag count
O=C1N[C@H](Cc2ccccc2)COC(=O)[C@H](Cc2ccc(F)cc2)CC/C=C/C[C@H]1CC(=O)N(CCO)Cc1ccccc1	11.3	12.0	15.5	-19.4	-8.9	-15.9	x	x	x	x
Cc1cc(=O)oc2cc(OCC(=O)N3CCCc4ccccc43)ccc12	3.4	2.3	-12.7	-21.2	-4.5	-24.7	x	x	x	x
Cc1ccc2cccc(OCC(=O)Nc3cccc(S(=O)(=O)N4CCCC4)c3)c2n1	14.9	18.6	74.5*	-10.3	-0.1	-8.2	33.6*	56.8*	9.4	7.1
COc1ccc(C(=O)O/N=C(\N)c2ccccc2)c(OC)c1	4.6	15.9	12.0	-10.5	6.5	-32.9	x	x	x	x
O/N=C/c1cn(-c2ccccc2)nn1	4.8	4.4	4.2	-7.8	-3.6	-11.6	x	x	x	x
Cc1nn(-c2cc(C)c3ccccc3n2)c2c1CCC2	11.9	-1.3	-6.2	-8.9	-5.5	-3.6	x	x	x	x
CCC(C)Nc1nc(Cl)nc(N(C#N)CN2C(=O)c3ccccc3S2(=O)=O)n1 (stereo not drawn)	4.6	3.9	13.4	-12.5	-6.7	-11.3	x	x	x	x
O=C(CCC(=O)c1ccc(Br)cc1)Nc1cccc(C(F)(F)F)c1	8.8	14.4	6.2	-9.0	-4.3	-22.5	x	x	x	x
O=C(Cc1c[nH]c2ccccc12)Nc1ccc(Nc2cccnc2)c(-c2ccc(Oc3ccccc3)cc2)c1	1.9	x	30.5	x	-8.8	x	x	x	x	x
Cc1nn(-c2ccccc2)c(C)c1C(=O)OCC(=O)N(C)c1ccccc1	1.8	4.6	-18.3	-11.3	1.0	10.2	x	x	x	x
